# Source: ChEMBL document CHEMBL5303300, “EUbOPEN Chemogenomics Library - Multiplex” (2023)
# Values joined by “and” are separate entries in the source; they are usually repeats but may differ in a detail not shown here. Equal entries are not always repeated.
# Legend:
# Format in all cases: toxicity, cell-based
# Fibroblast = assay: Multiplex assay against human fibroblast; conditions: number of replicates 2
# How it was run: (§1)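 Phenotypes for tubulin, mitochondrial mass and membrane permeability are expressed as per cents of healthy-nucleus cells. Cells were stained live at seeding with Hoechst33342, BioTracker Green Microtubule Cytoskeleton Dye, MitoTracker Red and Annexin V Alexa Fluor 680, then imaged after compound addition on a CQ1 microscope at 37°C and 5% CO2. Machine-learning gating in CellPathfinder separated Hoechst high-intensity objects from normal cells, divided normal cells by nuclear state (healthy, pyknosed, fragmented) and divided pyknosed cells into mitotic or apoptotic.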
# U2OS = assay: Multiplex assay against U2OS; conditions: human, number of replicates 2; how it was run: as §1
# HEK-293T = assay: Multiplex assay against HEK293T; conditions: human, number of replicates 2; how it was run: as §1
# [1] = 12 h, 1 µM, compound concentration 1 uM
# [2] = 12 h, 10 µM, compound concentration 10 uM
# [3] = 24 h, 1 µM, compound concentration 1 uM
# [4] = 24 h, 10 µM, compound concentration 10 uM
# [5] = 48 h, 1 µM, compound concentration 1 uM
# [6] = 48 h, 10 µM, compound concentration 10 uM
smiles,measurement,setting,value
CN(C)CC#Cc1ccc2[nH]c3c(c2c1)-c1nc(N)ncc1CCC3,Population Apoptotic (%),Fibroblast; [1],30% and 35%
same,Population Fragmented Nuclei (%),Fibroblast; [1],32% and 18%
same,Population Healthy Nuclei (%),Fibroblast; [1],49% and 55%
same,Population Hoechst High Intensity Objects (%),Fibroblast; [1],0%
same,Population Membrane Permeable-Phenotype (%),Fibroblast; [1],4% and 6%
same,Population Mitochondria Different-Phenotype (%),Fibroblast; [1],2% and 0%
same,Population Mitotic Cells (%),Fibroblast; [1],69% and 64%
same,Population Normal (%),Fibroblast; [1],100%
same,Population Pyknosed Nuclei (%),Fibroblast; [1],17% and 25%
same,Population Tubulin-Different-Phenotype (%),Fibroblast; [1],23% and 28%
same,Total Cell Count,Fibroblast; [1],293 and 186
same,Population Fragmented Nuclei (%),Fibroblast; [2],25% and 22%
same,Population Healthy Nuclei (%),Fibroblast; [2],49% and 62%
same,Population Hoechst High Intensity Objects (%),Fibroblast; [2],0%
same,Population Membrane Permeable-Phenotype (%),Fibroblast; [2],0% and 5%
same,Population Mitochondria Different-Phenotype (%),Fibroblast; [2],2% and 1%
same,Population Mitotic Cells (%),Fibroblast; [2],61% and 89%
same,Population Normal (%),Fibroblast; [2],100% and 99%
same,Population Pyknosed Nuclei (%),Fibroblast; [2],25% and 15%
same,Population Tubulin-Different-Phenotype (%),Fibroblast; [2],26% and 31%
same,Total Cell Count,Fibroblast; [2],228 and 378
same,Population Apoptotic (%),Fibroblast; [3],48% and 47%
same,Population Fragmented Nuclei (%),Fibroblast; [3],18% and 27%
same,Population Healthy Nuclei (%),Fibroblast; [3],65% and 60%
same,Population Hoechst High Intensity Objects (%),Fibroblast; [3],0%
same,Population Membrane Permeable-Phenotype (%),Fibroblast; [3],7% and 1%
same,Population Mitochondria Different-Phenotype (%),Fibroblast; [3],0% and 4%
same,Population Mitotic Cells (%),Fibroblast; [3],51% and 52%
same,Population Normal (%),Fibroblast; [3],100% and 99%
same,Population Pyknosed Nuclei (%),Fibroblast; [3],16% and 11%
same,Population Tubulin-Different-Phenotype (%),Fibroblast; [3],25% and 26%
same,Total Cell Count,Fibroblast; [3],221 and 287
same,Population Apoptotic (%),Fibroblast; [4],39% and 42%
same,Population Fragmented Nuclei (%),Fibroblast; [4],19% and 16%
same,Population Healthy Nuclei (%),Fibroblast; [4],62% and 56%
same,Population Hoechst High Intensity Objects (%),Fibroblast; [4],4% and 1%
same,Population Membrane Permeable-Phenotype (%),Fibroblast; [4],4% and 1%
same,Population Mitochondria Different-Phenotype (%),Fibroblast; [4],4% and 3%
same,Population Mitotic Cells (%),Fibroblast; [4],60% and 57%
same,Population Normal (%),Fibroblast; [4],95% and 98%
same,Population Pyknosed Nuclei (%),Fibroblast; [4],17% and 26%
same,Population Tubulin-Different-Phenotype (%),Fibroblast; [4],52% and 43%
same,Total Cell Count,Fibroblast; [4],286 and 184
same,Population Apoptotic (%),Fibroblast; [5],70% and 47%
same,Population Fragmented Nuclei (%),Fibroblast; [5],25% and 32%
same,Population Healthy Nuclei (%),Fibroblast; [5],65% and 62%
same,Population Hoechst High Intensity Objects (%),Fibroblast; [5],1% and 2%
same,Population Membrane Permeable-Phenotype (%),Fibroblast; [5],3%
same,Population Mitochondria Different-Phenotype (%),Fibroblast; [5],0%
same,Population Mitotic Cells (%),Fibroblast; [5],29% and 52%
same,Population Normal (%),Fibroblast; [5],98% and 97%
same,Population Pyknosed Nuclei (%),Fibroblast; [5],9% and 5%
same,Population Tubulin-Different-Phenotype (%),Fibroblast; [5],24% and 17%
same,Total Cell Count,Fibroblast; [5],266 and 347
same,Population Apoptotic (%),Fibroblast; [6],68% and 64%
same,Population Fragmented Nuclei (%),Fibroblast; [6],13% and 6%
same,Population Healthy Nuclei (%),Fibroblast; [6],67% and 77%
same,Population Hoechst High Intensity Objects (%),Fibroblast; [6],0% and 5%
same,Population Membrane Permeable-Phenotype (%),Fibroblast; [6],13% and 12%
same,Population Mitochondria Different-Phenotype (%),Fibroblast; [6],1% and 5%
same,Population Mitotic Cells (%),Fibroblast; [6],31% and 35%
same,Population Normal (%),Fibroblast; [6],100% and 94%
same,Population Pyknosed Nuclei (%),Fibroblast; [6],18% and 16%
same,Population Tubulin-Different-Phenotype (%),Fibroblast; [6],52% and 63%
same,Total Cell Count,Fibroblast; [6],153 and 185
same,Population Apoptotic (%),U2OS; [1],100% and 38%
same,Population Fragmented Nuclei (%),U2OS; [1],30% and 13%
same,Population Healthy Nuclei (%),U2OS; [1],61% and 68%
same,Population Hoechst High Intensity Objects (%),U2OS; [1],3% and 0%
same,Population Membrane Permeable-Phenotype (%),U2OS; [1],5% and 1%
same,Population Mitochondria Different-Phenotype (%),U2OS; [1],2% and 1%
same,Population Normal (%),U2OS; [1],96% and 99%
same,Population Pyknosed Nuclei (%),U2OS; [1],7% and 17%
same,Population Tubulin-Different-Phenotype (%),U2OS; [1],61% and 84%
same,Population Apoptotic (%),U2OS; [2],50% and 17%
same,Population Healthy Nuclei (%),U2OS; [2],33% and 56%
same,Population Hoechst High Intensity Objects (%),U2OS; [2],0%
same,Population Membrane Permeable-Phenotype (%),U2OS; [2],10% and 5%
same,Population Mitochondria Different-Phenotype (%),U2OS; [2],0% and 4%
same,Population Mitotic Cells (%),U2OS; [2],50% and 82%
same,Population Normal (%),U2OS; [2],100% and 99%
same,Population Tubulin-Different-Phenotype (%),U2OS; [2],20% and 47%
same,Population Apoptotic (%),U2OS; [3],75% and 53%
same,Population Fragmented Nuclei (%),U2OS; [3],30% and 17%
same,Population Healthy Nuclei (%),U2OS; [3],57% and 58%
same,Population Hoechst High Intensity Objects (%),U2OS; [3],1% and 0%
same,Population Membrane Permeable-Phenotype (%),U2OS; [3],0% and 3%
same,Population Mitochondria Different-Phenotype (%),U2OS; [3],0% and 1%
same,Population Mitotic Cells (%),U2OS; [3],25% and 46%
same,Population Normal (%),U2OS; [3],98% and 99%
same,Population Pyknosed Nuclei (%),U2OS; [3],12% and 23%
same,Population Tubulin-Different-Phenotype (%),U2OS; [3],58% and 82%
same,Population Apoptotic (%),U2OS; [4],66% and 24%
same,Population Healthy Nuclei (%),U2OS; [4],31% and 39%
same,Population Hoechst High Intensity Objects (%),U2OS; [4],0%
same,Population Membrane Permeable-Phenotype (%),U2OS; [4],27% and 15%
same,Population Mitochondria Different-Phenotype (%),U2OS; [4],9% and 4%
same,Population Mitotic Cells (%),U2OS; [4],33% and 75%
same,Population Normal (%),U2OS; [4],100% and 99%
same,Population Tubulin-Different-Phenotype (%),U2OS; [4],45% and 49%
same,Population Apoptotic (%),U2OS; [5],45% and 69%
same,Population Fragmented Nuclei (%),U2OS; [5],37% and 13%
same,Population Healthy Nuclei (%),U2OS; [5],52% and 69%
same,Population Hoechst High Intensity Objects (%),U2OS; [5],0%
same,Population Membrane Permeable-Phenotype (%),U2OS; [5],7% and 3%
same,Population Mitochondria Different-Phenotype (%),U2OS; [5],5% and 0%
same,Population Mitotic Cells (%),U2OS; [5],54% and 30%
same,Population Normal (%),U2OS; [5],99% and 100%
same,Population Pyknosed Nuclei (%),U2OS; [5],11% and 17%
same,Population Tubulin-Different-Phenotype (%),U2OS; [5],67% and 77%
same,Population Apoptotic (%),U2OS; [6],50%
same,Population Healthy Nuclei (%),U2OS; [6],19% and 48%
same,Population Hoechst High Intensity Objects (%),U2OS; [6],0%
same,Population Membrane Permeable-Phenotype (%),U2OS; [6],20% and 28%
same,Population Mitochondria Different-Phenotype (%),U2OS; [6],0% and 2%
same,Population Mitotic Cells (%),U2OS; [6],50% and 49%
same,Population Normal (%),U2OS; [6],100% and 99%
same,Population Tubulin-Different-Phenotype (%),U2OS; [6],20% and 45%
same,Population Apoptotic (%),HEK-293T; [1],52%
same,Population Fragmented Nuclei (%),HEK-293T; [1],2% and 4%
same,Population Healthy Nuclei (%),HEK-293T; [1],81% and 82%
same,Population Hoechst High Intensity Objects (%),HEK-293T; [1],11% and 14%
same,Population Membrane Permeable-Phenotype (%),HEK-293T; [1],8%
same,Population Mitochondria Different-Phenotype (%),HEK-293T; [1],31% and 24%
same,Population Mitotic Cells (%),HEK-293T; [1],47%
same,Population Normal (%),HEK-293T; [1],89% and 85%
same,Population Pyknosed Nuclei (%),HEK-293T; [1],16% and 12%
same,Population Tubulin-Different-Phenotype (%),HEK-293T; [1],96%
same,Total Cell Count,HEK-293T; [1],491 and 406
same,Population Apoptotic (%),HEK-293T; [2],52% and 44%
same,Population Fragmented Nuclei (%),HEK-293T; [2],3%
same,Population Healthy Nuclei (%),HEK-293T; [2],73%
same,Population Hoechst High Intensity Objects (%),HEK-293T; [2],12%
same,Population Membrane Permeable-Phenotype (%),HEK-293T; [2],5% and 4%
same,Population Mitochondria Different-Phenotype (%),HEK-293T; [2],28% and 23%
same,Population Mitotic Cells (%),HEK-293T; [2],47% and 55%
same,Population Normal (%),HEK-293T; [2],87%
same,Population Pyknosed Nuclei (%),HEK-293T; [2],22% and 23%
same,Population Tubulin-Different-Phenotype (%),HEK-293T; [2],93% and 96%
same,Total Cell Count,HEK-293T; [2],350 and 360
same,Population Apoptotic (%),HEK-293T; [3],50% and 63%
same,Population Fragmented Nuclei (%),HEK-293T; [3],6% and 8%
same,Population Healthy Nuclei (%),HEK-293T; [3],83% and 80%
same,Population Hoechst High Intensity Objects (%),HEK-293T; [3],11%
same,Population Membrane Permeable-Phenotype (%),HEK-293T; [3],14% and 19%
same,Population Mitochondria Different-Phenotype (%),HEK-293T; [3],11% and 8%
same,Population Mitotic Cells (%),HEK-293T; [3],49% and 36%
same,Population Normal (%),HEK-293T; [3],88%
same,Population Pyknosed Nuclei (%),HEK-293T; [3],9% and 11%
same,Population Tubulin-Different-Phenotype (%),HEK-293T; [3],97% and 95%
same,Total Cell Count,HEK-293T; [3],646 and 621
same,Population Apoptotic (%),HEK-293T; [4],50% and 55%
same,Population Fragmented Nuclei (%),HEK-293T; [4],3% and 5%
same,Population Healthy Nuclei (%),HEK-293T; [4],75% and 77%
same,Population Hoechst High Intensity Objects (%),HEK-293T; [4],16% and 11%
same,Population Membrane Permeable-Phenotype (%),HEK-293T; [4],8% and 5%
same,Population Mitochondria Different-Phenotype (%),HEK-293T; [4],12% and 9%
same,Population Mitotic Cells (%),HEK-293T; [4],50% and 44%
same,Population Normal (%),HEK-293T; [4],83% and 88%
same,Population Pyknosed Nuclei (%),HEK-293T; [4],20% and 16%
same,Population Tubulin-Different-Phenotype (%),HEK-293T; [4],88% and 94%
same,Total Cell Count,HEK-293T; [4],381 and 452
same,Population Apoptotic (%),HEK-293T; [5],54% and 48%
same,Population Fragmented Nuclei (%),HEK-293T; [5],17%
same,Population Healthy Nuclei (%),HEK-293T; [5],78% and 77%
same,Population Hoechst High Intensity Objects (%),HEK-293T; [5],13% and 9%
same,Population Membrane Permeable-Phenotype (%),HEK-293T; [5],34% and 42%
same,Population Mitochondria Different-Phenotype (%),HEK-293T; [5],0%
same,Population Mitotic Cells (%),HEK-293T; [5],45% and 51%
same,Population Normal (%),HEK-293T; [5],86% and 90%
same,Population Pyknosed Nuclei (%),HEK-293T; [5],4%
same,Population Tubulin-Different-Phenotype (%),HEK-293T; [5],85% and 83%
same,Total Cell Count,HEK-293T; [5],1491 and 1520
same,Population Apoptotic (%),HEK-293T; [6],47% and 50%
same,Population Fragmented Nuclei (%),HEK-293T; [6],8% and 6%
same,Population Healthy Nuclei (%),HEK-293T; [6],71% and 79%
same,Population Hoechst High Intensity Objects (%),HEK-293T; [6],20% and 18%
same,Population Membrane Permeable-Phenotype (%),HEK-293T; [6],9% and 11%
same,Population Mitochondria Different-Phenotype (%),HEK-293T; [6],1% and 0%
same,Population Mitotic Cells (%),HEK-293T; [6],52% and 49%
same,Population Normal (%),HEK-293T; [6],79% and 81%
same,Population Pyknosed Nuclei (%),HEK-293T; [6],19% and 13%
same,Population Tubulin-Different-Phenotype (%),HEK-293T; [6],93% and 90%
same,Total Cell Count,HEK-293T; [6],505 and 520
